Reference: ChEMBL document CHEMBL1143684, “Exploring the structure-activity relationship of the ethylamine portion of 3-iodothyronamine for rat and mouse trace amine-associated receptor 1” (J Med Chem, 2007)

Legend:
Format in all cases: functional, cell-based
[1] = target: Trace amine-associated receptor 1 (Rattus norvegicus, UniProt Q923Y9); assay: Activity at rat TAAR1 expressed in HEK293 cells assessed as cAMP production
In short: (§1)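 HEK293 cells stably expressing rat or mouse TAAR1, kept in fresh medium ≥2 h, harvested in KRH, preincubated 20-30 min with 200 µM IBMX. Cells boiled 20 min in acetate buffer. cAMP in cleared lysate read by EFC luminescence kit (18 h dark). Responses given as % of T1AM. EC50 from concentration-response fit, mean ± SEM of N independent triplicate runs.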

[2] = target: Trace amine-associated receptor 1 (Mus musculus, UniProt Q923Y8); assay: Activity at mouse TAAR1 expressed in HEK293 cells assessed as cAMP production; in short: as §1
Trace amine-associated receptor 1 (Mus musculus, UniProt Q923Y8), sequence (Q923Y8 whole entry): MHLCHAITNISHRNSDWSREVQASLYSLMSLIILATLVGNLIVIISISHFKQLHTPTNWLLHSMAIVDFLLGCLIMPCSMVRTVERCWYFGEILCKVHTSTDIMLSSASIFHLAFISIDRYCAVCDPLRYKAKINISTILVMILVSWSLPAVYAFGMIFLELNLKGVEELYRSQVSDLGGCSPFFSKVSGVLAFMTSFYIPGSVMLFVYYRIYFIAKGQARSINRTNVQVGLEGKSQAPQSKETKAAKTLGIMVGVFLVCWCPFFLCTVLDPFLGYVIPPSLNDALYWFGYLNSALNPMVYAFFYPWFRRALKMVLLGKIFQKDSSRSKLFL

[3] = target: Trace amine-associated receptor 1 (Mus musculus) (UniProt Q923Y8); assay: Efficacy at mouse TAAR1 expressed in HEK293 cells assessed as stimulation of cAMP production at 10 uM relative to 3-iodothyronamine
Trace amine-associated receptor 1 (Mus musculus), sequence (Q923Y8 whole entry, the tested form may be a part): as the sequence (Q923Y8 whole entry) above

[4] = target: Trace amine-associated receptor 1 (Rattus norvegicus) (UniProt Q923Y9); assay: Efficacy at rat TAAR1 expressed in HEK293 cells assessed as stimulation of cAMP production at 10 uM relative to 3-iodothyronamine
Trace amine-associated receptor 1 (Rattus norvegicus), sequence (Q923Y9 whole entry): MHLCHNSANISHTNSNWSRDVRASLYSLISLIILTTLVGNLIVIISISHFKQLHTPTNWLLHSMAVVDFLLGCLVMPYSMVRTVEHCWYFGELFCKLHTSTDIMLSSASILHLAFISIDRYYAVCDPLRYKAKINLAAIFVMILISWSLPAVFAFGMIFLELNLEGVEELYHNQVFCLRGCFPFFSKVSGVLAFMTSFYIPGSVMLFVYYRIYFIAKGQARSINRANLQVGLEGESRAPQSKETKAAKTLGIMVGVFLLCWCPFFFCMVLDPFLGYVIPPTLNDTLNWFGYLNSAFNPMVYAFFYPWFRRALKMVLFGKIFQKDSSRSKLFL

[5] = target: Trace amine-associated receptor 1 (Mus musculus) (UniProt Q923Y8); assay: Antagonist activity at mouse TAAR1 expressed in HEK293 cells at 10 uM assessed as inhibition of 3-iodothyronamine-induced cAMP production; set-up: scale not given: the % may be the effect or the level left
In short: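 Cells harvested in Krebs-Ringer-HEPES, preincubated 20-30 min with 200 µM IBMX, then exposed 1 h at 37 °C in KRH with 133 µM IBMX plus test compound at 10 µM (DMSO vehicle; forskolin 10 µM control). Cells lysed by boiling; cAMP measured by enzyme-fragment-complementation luminescence.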

Trace amine-associated receptor 1 (Rattus norvegicus, UniProt Q923Y9), sequence (Q923Y9 whole entry): as above

| Structure (SMILES) | EC50 [1] | EC50 [2] | Emax [3] | Emax [4] | Activity [5] |
| --- | --- | --- | --- | --- | --- |
| NCCc1ccc(Oc2ccccc2)cc1 | 0.063 µM | 0.42 µM | 85% | 93% |  |
| COc1ccc(C(CN)c2ccccc2)c2ccccc12 (configuration not stated) | 0.27 µM | > 1 µM | 14% | 71% |  |
| NCC(c1ccccc1)c1ccc(Oc2ccccc2)cc1 (configuration not stated) | 0.028 µM | > 1 µM | 35% | 103% |  |
| NCC(c1ccccc1)c1ccc(O)c2ccccc12 (configuration not stated) | 0.716 µM | > 1 µM | 14% | 89% |  |
| CC(CN)c1ccc(Oc2ccccc2)cc1 (configuration not stated) | 0.25 µM | > 1 µM | 72% | 94% |  |
| NCC(C#Cc1ccccc1)c1ccc(Oc2ccccc2)cc1 (configuration not stated) | 0.062 µM | > 1 µM | 2% | 119% |  |
| NCC(c1ccccc1)c1ccc(Oc2ccccc2)c2ccccc12 (configuration not stated) | 0.052 µM | > 1 µM | 0% | 100% |  |
| CC(C)(CN)c1ccc(Oc2ccccc2)cc1 | > 1 µM | > 1 µM | 18% | 13% |  |
| C#CC(CN)c1ccc(Oc2ccccc2)cc1 (configuration not stated) | 0.041 µM | 0.929 µM | 79% | 105% |  |
| NCCc1ccc(Oc2ccc(O)cc2)c(I)c1 | 0.033 µM | 0.314 µM | 100% | 100% | 30% |
| CN(C)CCCNC(=O)c1ccc(Oc2ccccc2)cc1 | > 1 µM | > 1 µM | 0% | 2% |  |
| NCCc1ccc(Oc2ccccc2)c2ccccc12 | 0.026 µM | 0.101 µM | 104% | 113% |  |
| NCC(c1ccccc1)c1cccc(Oc2ccccc2)c1 (configuration not stated) | 0.019 µM | > 1 µM | 15% | 131% |  |
| NCC(Cc1ccccc1)c1ccc(Oc2ccccc2)cc1 (configuration not stated) | 0.14 µM | > 1 µM | 31% | 92% |  |
